Legend:
NCI-H460 = assay: Inhibition of human NCI-H460 (human lung large cell carcinoma, MDR negative) cell growth; assay type: functional, cell-based
Outline: (§1)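 Sulforhodamine B assay following the NCI protocol. HCT-15 and NCI-H460 cells were exposed to final concentrations of 10^-11 to 10^-4 M and grown for 48 h at 37 °C in 5% CO2. […] Cells were TCA-fixed and stained, dye was solubilized in Tris, and absorbance was read. IC50 came from nonlinear regression as the geometric mean of at least two independent runs.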

HCT-15 = assay: Inhibition of human HCT-15 (human colon adenocarcinoma, MDR positive) cell growth; assay type: functional, cell-based; outline: as §1
[1] = Bioavailability; assay type: ADME, organism-based; conditions: eutheria, in vivo
Outline: (§2)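 Two animals were used in each dosing group, each given 5 mg/kg either orally or iv. Plasma Cmax, oral AUC and bioavailability are the average of the two animals.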

[2] = Maximum concentration of compound present in plasma measured; assay type: ADME, organism-based; outline: as §2
[3] = The oral Area under the plasma concentration curve(AUC) measured;when administered perorally; assay type: ADME; outline: as §2
[4] = Oral bioavailability in monkey; assay type: ADME, organism-based; conditions: primates, in vivo; outline: as §2
[5] = Oral bioavailability in dog; assay type: ADME, organism-based, Canis lupus familiaris; conditions: in vivo; outline: as §2
[6] = Oral bioavailability in mouse; assay type: ADME, organism-based; conditions: in vivo; outline: as §2
Tubulin beta chain = Tubulin beta chain (Bos taurus, UniProt Q6B856); assay: Concentration needed to inhibit tubulin polymerization by 50%; assay type: functional
Chain of Tubulin beta chain (Q6B856 whole entry): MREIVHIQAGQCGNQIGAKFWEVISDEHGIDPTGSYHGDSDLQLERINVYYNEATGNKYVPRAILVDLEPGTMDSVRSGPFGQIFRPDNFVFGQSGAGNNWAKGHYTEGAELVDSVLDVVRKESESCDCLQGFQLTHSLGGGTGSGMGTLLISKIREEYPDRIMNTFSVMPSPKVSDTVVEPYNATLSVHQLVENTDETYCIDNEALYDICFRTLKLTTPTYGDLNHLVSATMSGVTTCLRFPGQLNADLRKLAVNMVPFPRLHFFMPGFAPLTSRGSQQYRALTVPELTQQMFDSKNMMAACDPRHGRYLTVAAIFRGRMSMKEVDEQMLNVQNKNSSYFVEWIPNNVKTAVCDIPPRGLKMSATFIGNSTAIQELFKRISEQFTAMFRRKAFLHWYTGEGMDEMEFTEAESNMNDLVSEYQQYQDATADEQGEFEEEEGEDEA
Outline: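 Microtubule protein was purified from bovine brain, or purified tubulin in glycerol was used. Tubulin, buffer and GTP were prechilled to 4 °C, then added to wells containing drug or solvent. Polymerization ran at 37 °C, with light scattering followed at 340 nm for 30 min. The degree of polymerization was taken from the AUC of the profile. IC50 came from nonlinear regression as the geometric mean of at least two independent runs.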

[7] = The oral Area under the plasma concentration curve(AUC) measured;when administered as perorally; assay type: ADME; outline: as §2

Row | Compound | IC50 (NCI-H460) [nM] | IC50 (HCT-15) [nM] | bioavailability [1] [%] | Cmax [2] [ng/mL] | AUC [3] [ng·h/mL] | bioavailability [4] [%] | bioavailability [5] [%] | bioavailability [6] [%] | IC50 (Tubulin beta chain) [nM] | AUC [7] [ng·h/mL]
1 | COc1cc(-n2cncc2-c2ccc(N)cc2)cc(OC)c1OC | 8550 | 7260 | – | – | – | – | – | – | – | –
2 | COc1cc(-c2ncn(C)c2-c2cc(Cl)c3c(ccn3C)c2)cc(OC)c1OC | 12 | 12 | 10.2 | 130 | 220 | – | – | – | – | –
3 | COc1ccc(-c2ccnn2-c2cc(OC)c(OC)c(OC)c2)cc1N | 33 | 28 | – | – | – | – | – | – | – | –
4 | COc1cc(-c2ncn(C)c2-c2ccc3ccn(C)c3c2)cc(OC)c1OC | 32 | 20 | 32 | 169 | 461 | 12.5 | 44.5 | 24.2 | 2000 | –
5 | COc1cc(-c2[nH]cnc2-c2ccc3ccn(C)c3c2)cc(OC)c1OC | 1.8 | 1.7 | 0.31 | < 10 | 14.2 | – | – | – | 1100 | –
6 | COc1cc(-c2ncn(C)c2-c2cc(F)c3c(ccn3C)c2)cc(OC)c1OC | 23 | 27 | 12.3 | 209 | 340 | – | – | – | – | –
7 | COc1cc(-c2ncoc2-c2ccc(N(C)C)cc2)cc(OC)c1OC | 41 | 18 | – | – | – | – | – | – | 870 | –
8 | COc1cc(-c2[nH]cnc2-c2ccc(N(C)C)cc2)cc(OC)c1OC | 2 | 4.4 | 1.3 | 15.1 | 16.2 | – | – | – | 3700 | –
9 | COc1ccc(-c2[nH]cnc2-c2cc(OC)c(OC)c(OC)c2)cc1 | 7.2 | 7.8 | – | – | – | – | – | – | 2800 | –
10 | COc1cc(-c2cncn2-c2ccc(N(C)C)cc2)cc(OC)c1OC | 589 | 333 | 0.01 | < 10 | – | – | – | – | 130000 | –
11 | COc1ccc(-c2[nH]cnc2-c2cc(OC)c(OC)c(OC)c2)cc1F | 3.8 | 3.8 | – | – | – | – | – | – | – | –
12 | COc1cc(-n2cncc2-c2ccc(N(C)C)cc2)cc(OC)c1OC | 79 | 36 | – | – | – | – | – | – | 23000 | –
13 | COc1cc(-c2ncoc2-c2ccc3c(ccn3C)c2)cc(OC)c1OC | 12 | 7.4 | – | – | – | – | – | – | 790 | –
14 | COc1ccc(-c2ncoc2-c2cc(OC)c3c(c2)OCO3)cc1N | 53 | 76 | – | – | – | – | – | – | – | –
15 | COc1ccc(-c2[nH]cnc2-c2cc(OC)c(OC)c(OC)c2)cc1O | 11 | 10 | – | – | – | – | – | – | 730 | –
16 | COc1cc(-c2[nH]c(-c3ccoc3)nc2-c2ccc(N(C)C)cc2)cc(OC)c1OC | 190 | 67 | – | – | – | – | – | – | – | –

Row | Compound | IC50 (NCI-H460) [nM] | IC50 (HCT-15) [nM] | bioavailability [1] [%] | Cmax [2] [ng/mL] | AUC [3] [ng·h/mL] | bioavailability [4] [%] | bioavailability [5] [%] | bioavailability [6] [%] | IC50 (Tubulin beta chain) [nM] | AUC [7] [ng·h/mL]
17 | COc1cc(-n2cncc2-c2ccc3c(c2)CCN3C)cc(OC)c1OC | 150 | 58 | – | – | – | – | – | – | 48000 | –
18 | COc1ccc(-c2ocnc2-c2cc(OC)c(OC)c(OC)c2)cc1O | 2.3 | 2.2 | – | – | – | – | – | – | 980 | –
19 | COc1ccc(-c2cncn2-c2cc(OC)c(OC)c(OC)c2)cc1N | 63 | 69 | – | – | – | – | – | – | 7700 | –
20 | COc1ccc(-c2ncn(C)c2-c2cc(OC)c(OC)c(OC)c2)cc1N | 34 | 79 | 29.9 | 623 | 1500 | – | – | – | – | –
21 | COc1ccc(-c2[nH]cnc2-c2cc(OC)c(OC)c(OC)c2)cc1N | 8.5 | 8.1 | 45 | < 74 | < 218 | – | – | – | 680 | –
22 | COc1ccc(-c2ncoc2-c2cc(OC)c(OC)c(OC)c2)cc1N | 11 | 7.2 | 0 | – | – | – | – | – | – | –
23 | COc1ccc(-c2ocnc2-c2cc(OC)c(OC)c(OC)c2)cc1N | 9.2 | 11 | 0.5 | 22 | – | – | – | – | 920 | 12
24 | COc1ccc(-c2cncn2-c2cc(OC)c(OC)c(OC)c2)cc1O | 61 | 89 | – | – | – | – | – | – | 7600 | –
25 | COc1ccc(-c2c(-c3cc(OC)c(OC)c(OC)c3)ncn2C)cc1N | 170 | 220 | 82.3 | 3860 | 10800 | 91.2 | 45.8 | 89.7 | 31000 | –
26 | COc1ccc(-c2nc(C)oc2-c2cc(OC)c(OC)c(OC)c2)cc1O | 35 | 15 | – | – | – | – | – | – | – | –
27 | COc1cc(-c2nccnc2-c2ccc(N(C)C)cc2)cc(OC)c1OC | 707 | 303 | – | – | – | – | – | – | – | –
28 | COc1cc(-n2ccnc2-c2ccc(N(C)C)cc2)cc(OC)c1OC | 270 | 80 | – | – | – | – | – | – | 35000 | –
29 | COc1cc(-n2cncc2-c2ccc3c(ccn3C)c2)cc(OC)c1OC | 19 | 14 | – | – | – | – | – | – | 1800 | –
30 | COc1cc(-n2cncc2-c2ccc3[nH]ccc3c2)cc(OC)c1OC | 540 | 350 | – | – | – | – | – | – | 71000 | –
31 | COc1cc(-c2c(-c3ccc4c(ccn4C)c3)ncn2C)cc(OC)c1OC | 51 | 27 | 2.5 | 70 | 112 | – | – | – | – | –

Source: ChEMBL document CHEMBL1135921, “Potent, orally active heterocycle-based combretastatin A-4 analogues: synthesis, structure-activity relationship, pharmacokinetics, and in vivo antitumor activity evaluation” (J Med Chem, 2002)
